Measured values from ChEMBL document CHEMBL1145462, “In vivo pharmacodynamic activity of the glycopeptide dalbavancin” (Antimicrob Agents Chemother, 2007).
≈ marks a conversion by molar mass, not a printed value.

Columns and labels:
Staphylococcus aureus [1] = assay: AUC/MIC ratio of Staphylococcus aureus 31005 infected neutropenic mouse thigh infection model at 49.3 mg/kg, ip administered every 24 hrs by static effect experiment; type: functional; conditions: route intraperitoneal
Staphylococcus aureus [2] = assay: AUC/MBC ratio of methicillin-resistant Staphylococcus aureus infected neutropenic mouse thigh infection model at 37.7 mg/kg, ip administered every 24 hrs by static effect experiment; type: functional; conditions: route intraperitoneal
Staphylococcus aureus [3] = assay: AUC/MIC ratio of Staphylococcus aureus Smith infected neutropenic mouse thigh infection model at 59 mg/kg, ip administered every 72 hrs by static effect experiment; type: functional; conditions: route intraperitoneal
Staphylococcus aureus [4] = assay: AUC/MIC ratio of Staphylococcus aureus 307109 infected neutropenic mouse thigh infection model at 31 mg/kg, ip administered every 72 hrs by static effect experiment; type: functional; conditions: route intraperitoneal
Staphylococcus aureus [5] = assay: AUC/MBC ratio of Staphylococcus aureus 307109 infected neutropenic mouse thigh infection model at 31 mg/kg, ip administered every 72 hrs by static effect experiment; type: functional; conditions: route intraperitoneal
Streptococcus pneumoniae [6] = assay: AUC/MIC ratio of Streptococcus pneumoniae 1199 infected neutropenic mouse thigh infection model at 0.49 mg/kg, ip administered every 24 hrs by 1-log killing experiment; type: functional; conditions: route intraperitoneal
Staphylococcus aureus [7] = assay: AUC/MBC ratio of Staphylococcus aureus ATCC 25923 infected neutropenic mouse thigh infection model at 51.2 mg/kg, ip administered every 24 hrs by 1-log killing experiment; type: functional; conditions: route intraperitoneal
Staphylococcus aureus [8] = assay: AUC/MBC ratio of methicillin-resistant Staphylococcus aureus infected neutropenic mouse thigh infection model at 45.3 mg/kg, ip administered every 24 hrs by 1-log killing experiment; type: functional; conditions: route intraperitoneal
Streptococcus pneumoniae [9] = assay: AUC/MIC ratio of Streptococcus pneumoniae 1293 infected neutropenic mouse thigh infection model at 1.28 mg/kg, ip administered every 72 hrs by 1-log killing experiment; type: functional; conditions: route intraperitoneal
Staphylococcus aureus [10] = assay: AUC/MIC ratio of methicillin-resistant Staphylococcus aureus infected neutropenic mouse thigh infection model at 62 mg/kg, ip administered every 72 hrs by 1-log killing experiment; type: functional; conditions: route intraperitoneal
Staphylococcus aureus [11] = assay: AUC/MIC ratio of Staphylococcus aureus Smith infected neutropenic mouse thigh infection model at 95 mg/kg, ip administered every 72 hrs by 1-log killing experiment; type: functional; conditions: route intraperitoneal
Streptococcus pneumoniae [12] = assay: AUC/MIC ratio of Streptococcus pneumoniae 1293 infected neutropenic mouse thigh infection model at 0.65 mg/kg, ip administered every 24 hrs by 2-log killing experiment; type: functional; conditions: route intraperitoneal
Staphylococcus aureus [13] = assay: AUC/MIC ratio of Staphylococcus aureus ATCC 25923 infected neutropenic mouse thigh infection model at 60 mg/kg, ip administered every 24 hrs by 2-log killing experiment; type: functional; conditions: route intraperitoneal
Staphylococcus aureus [14] = assay: AUC/MBC ratio of Staphylococcus aureus Smith infected neutropenic mouse thigh infection model at 73.5 mg/kg, ip administered every 24 hrs by 2-log killing experiment; type: functional; conditions: route intraperitoneal
Streptococcus pneumoniae [15] = assay: AUC/MIC ratio of Streptococcus pneumoniae 1325 infected neutropenic mouse thigh infection model at 1.16 mg/kg, ip administered every 72 hrs by 2-log killing experiment; type: functional; conditions: route intraperitoneal
Streptococcus pneumoniae [16] = assay: AUC/MIC ratio of Streptococcus pneumoniae ATCC 10813 infected neutropenic mouse thigh infection model at 0.82 mg/kg, ip administered every 72 hrs by 2-log killing experiment; type: functional; conditions: route intraperitoneal
Staphylococcus aureus [17] = assay: AUC/MIC ratio of methicillin-resistant Staphylococcus aureus infected neutropenic mouse thigh infection model at 85 mg/kg, ip administered every 72 hrs by 2-log killing experiment; type: functional; conditions: route intraperitoneal
Staphylococcus aureus [18] = assay: AUC/MIC ratio of Staphylococcus aureus Smith infected neutropenic mouse thigh infection model at 148 mg/kg, ip administered every 72 hrs by 2-log killing experiment; type: functional; conditions: route intraperitoneal
Streptococcus pneumoniae [19] = assay: Antibacterial activity against Streptococcus pneumoniae 1293 by microdilution method; type: functional
Summary of the method: (§1)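 MIC and MBC were determined by CLSI broth microdilution, in duplicate on at least two occasions. Staphylococci were grown in Mueller-Hinton broth and agar; pneumococci were plated on sheep blood agar.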

[20] = Cmax in bacterial pathogen-infected neutropenic Swiss ICR mouse thigh infection model at 40 mg/kg, ip; type: ADME, organism-based; design: dose 40 mg/kg, route intraperitoneal; conditions: in vivo
Summary of the method: (§2)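 Thigh-infected neutropenic mice received single intraperitoneal doses (2.5, 5, 10, 20, 40, 80 mg/kg; 0.2 ml/dose). Blood was drawn by retroorbital aspiration from groups of three mice at 0.5, 1, 2, 4, 6, 24, 48, 72 and 96 h. Plasma levels were measured by microbiologic assay with Bacillus subtilis (detection limit 0.10 mg/liter). Noncompartmental analysis was used: half-life by linear least-squares regression, AUC by trapezoidal rule.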

Staphylococcus aureus [21] = assay: Bactericidal activity against […] Staphylococcus aureus ATCC 29213 infected neutropenic Swiss ICR mouse thigh infection model assessed as drug level causing 1-log reduction of bacterial count at 15 mg/kg, ip dosed every 36 hrs; type: functional; conditions: route intraperitoneal
Streptococcus pneumoniae [22] = assay: Bactericidal activity in Streptococcus pneumoniae ATCC 10813 infected neutropenic mouse thigh infection model assessed as drug level causing 2-log reduction of bacterial count at 4.13 mg/kg/6days; type: functional
Staphylococcus aureus [23] = assay: Antibacterial activity against methicillin-resistant Staphylococcus aureus in presence of 95% mouse serum; type: functional
Summary of the method: (§3)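 MIC determined in broth, heat-treated (100°C, 30 min) 95% mouse serum, and 95% mouse serum ultrafiltrate, using arithmetic dilutions of 0.02 mg/liter per tube. Protein binding estimated as (MIC in 95% serum − MIC in ultrafiltrate)/MIC in 95% serum.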

Staphylococcus aureus [24] = assay: Antibacterial activity against methicillin-resistant Staphylococcus aureus in presence of 95% mouse serum ultrafiltrate; type: functional; summary of the method: as §3
Staphylococcus aureus [25] = assay: Antibacterial activity against Staphylococcus aureus ATCC 25923 by microdilution method; type: functional; summary of the method: as §1
Staphylococcus aureus [26] = assay: Antibacterial activity against Staphylococcus aureus 31005 by microdilution method; type: functional; summary of the method: as §1
Staphylococcus aureus [27] = assay: Antibacterial activity against Staphylococcus aureus 307109 by microdilution method; type: functional; summary of the method: as §1
[28] = AUC in bacterial pathogen-infected neutropenic Swiss ICR mouse thigh infection model at 2.5 mg/kg, ip; type: ADME, organism-based; design: dose 2.5 mg/kg, route intraperitoneal; conditions: in vivo
Summary of the method: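 Single-dose serum PK in thigh-infected neutropenic mice; intraperitoneal dalbavancin (0.2 ml/dose) at 2.5–80 mg/kg. Blood from groups of three mice at 0.5–96 h by retroorbital aspiration; plasma level by Bacillus subtilis microbiologic assay (detection limit 0.10 mg/liter). Noncompartmental analysis; AUC by trapezoidal rule from mean concentrations, extrapolated to infinity.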

[29] = AUC in bacterial pathogen-infected neutropenic Swiss ICR mouse thigh infection model at 5 mg/kg, ip; type: ADME, organism-based; design: dose 5 mg/kg, route intraperitoneal; conditions: in vivo; summary of the method: as §2
Mus musculus = assay: AUC in bacterial pathogen-infected neutropenic Swiss ICR mouse thigh infection model at 10 mg/kg, ip; type: ADME, organism-based; design: dose 10 mg/kg, route intraperitoneal; conditions: in vivo; summary of the method: as §2
Streptococcus pneumoniae [30] = assay: Bactericidal activity against penicillin-susceptible Streptococcus pneumoniae ATCC 10813 infected neutropenic Swiss ICR mouse thigh infection model assessed as drug level causing 2-log reduction of bacterial count at 1.34 mg/kg, ip dosed every 24 hrs; type: functional; conditions: route intraperitoneal
Summary of the method: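 Neutropenic mice (cyclophosphamide ip 150 mg/kg day −4, 100 mg/kg day −1, then every 48 h) received 0.1 ml log-phase inoculum per thigh under halothane. Intraperitoneal dalbavancin started 2 h later and was given for 6 days at q12h, q24h, q36h or q72h, two mice per regimen. Thigh CFU were counted at 144 h. Endpoint doses relative to start-of-therapy counts came from Hill-model nonlinear regression and are expressed per 24 h.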

Molecule `CN[C@H]1C(=O)N[C@@H]2Cc3ccc(cc3)Oc3cc4cc(c3O[C@@H]3O[C@H](C(=O)O)[C@@H](O)[C@H](O)[C@H]3NC(=O)CCCCCCCCC(C)C)Oc3ccc(cc3Cl)[C@@H](O)[C@@H]3NC(=O)[C@H](NC(=O)[C@@H]4NC(=O)[C@@H](NC2=O)c2cc(cc(O)c2Cl)Oc2cc1ccc2O)c1ccc(O)c(c1)-c1c(O[C@H]2O[C@H](CO)[C@@H](O)[C@H](O)[C@@H]2O)cc(O)cc1[C@@H](C(=O)NCCCN(C)C)NC3=O` [DALBAVANCIN] has a RatioAUC/MIC (Staphylococcus aureus [1]) of 483, a Ratio (Staphylococcus aureus [2]) of 93 and a RatioAUC/MIC (Staphylococcus aureus [3]) of 96. The RatioAUC/MIC (Staphylococcus aureus [4]) was 94, the Ratio (Staphylococcus aureus [5]) was 11.3 and the RatioAUC/MIC (Streptococcus pneumoniae [6]) was 19.4. It also gave a Ratio (Staphylococcus aureus [7]) of 60, a Ratio (Staphylococcus aureus [8]) of 109 and a RatioAUC/MIC (Streptococcus pneumoniae [9]) of 18. For the same molecule, the RatioAUC/MIC (Staphylococcus aureus [10]) was 202, the RatioAUC/MIC (Staphylococcus aureus [11]) was 163 and the RatioAUC/MIC (Streptococcus pneumoniae [12]) was 25.9. It also gave a RatioAUC/MIC (Staphylococcus aureus [13]) of 289, a Ratio (Staphylococcus aureus [14]) of 173 and a RatioAUC/MIC (Streptococcus pneumoniae [15]) of 17.6. The RatioAUC/MIC (Streptococcus pneumoniae [16]) was 1.6, the RatioAUC/MIC (Staphylococcus aureus [17]) was 292 and the RatioAUC/MIC (Staphylococcus aureus [18]) was 254. For the same molecule, the MBC (Streptococcus pneumoniae [19]) was 0.004 µg/mL (≈ 0.0022 µM), the MIC (Streptococcus pneumoniae [19]) was 0.004 µg/mL (≈ 0.0022 µM) and the Cmax [20] was 663 µg/mL. For the same molecule, the Activity (Staphylococcus aureus [21]) was 36, the Activity (Streptococcus pneumoniae [22]) was 4.62 and the MIC (Staphylococcus aureus [23]) was 32 µg/mL. For the same molecule, the MIC (Staphylococcus aureus [24]) was 0.5 µg/mL, the MBC (Staphylococcus aureus [25]) was 0.5 µg/mL (≈ 0.275 µM) and the MIC (Staphylococcus aureus [25]) was 0.12 µg/mL (≈ 0.0661 µM). The MBC (Staphylococcus aureus [26]) was 0.12 µg/mL (≈ 0.0661 µM), the MIC (Staphylococcus aureus [26]) was 0.06 µg/mL (≈ 0.033 µM) and the MBC (Staphylococcus aureus [27]) was 0.12 µg/mL (≈ 0.0661 µM). For the same molecule, the MIC (Staphylococcus aureus [27]) was 0.06 µg/mL (≈ 0.033 µM), the AUC [28] was 98 µg·h/mL and the AUC [29] was 285 µg·h/mL. It also gave an AUC (Mus musculus) of 579 µg·h/mL and an Activity (Streptococcus pneumoniae [30]) of 1.75.
